From ChEMBL document CHEMBL3044956, “Nematicidal and antifungal activities of annonaceous acetogenins from Annona squamosa against various plant pathogens” (J Agric Food Chem, 2011) come the findings set out here.

Molecules are shown by their SMILES.

Common to all, as to format: functional
The test system of assay [1] is Colletotrichum coccodes. The assay is described as follows: In vivo antifungal activity against Colletotrichum coccodes infected red pepper seedlings assessed as control of red pepper anthracnose development at 10 ug/ml treated 1 day before spore inoculation measured 3-7 days after inoculation. The method, boiled down:
(§1)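 Potted seedlings sprayed to runoff with material dissolved in MeOH and diluted in 0.025% Tween 20 (5% MeOH); controls got the Tween/MeOH solution alone. Inoculated with spores or mycelial suspension 1 day later. Infected leaf or sheath area rated 3–7 days after inoculation; % control = 100(A−B)/A. Randomized complete block design, three replicates, run in duplicate; Tukey HSD.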

The test system of assay [2] is Colletotrichum coccodes. In words: In vivo antifungal activity against Colletotrichum coccodes infected red pepper seedlings assessed as control of red pepper anthracnose development at 50 ug/ml treated 1 day before spore inoculation measured 3-7 days after inoculation. The method, boiled down:
as §1

Assay [3] deals with Botrytis cinerea. In words: In vivo antifungal activity against Botryotinia fuckeliana infected in tomato seedlings assessed as control of tomato gray mold disease development at 5 ug/ml treated 1 day before spore inoculation measured 3-7 days after inoculation. The method, boiled down: as §1
Assay [4] deals with Botrytis cinerea. The assay is described as follows: In vivo antifungal activity against Botryotinia fuckeliana infected in tomato seedlings assessed as control of tomato gray mold disease development at 50 ug/ml treated 1 day before spore inoculation measured 3-7 days after inoculation. The method in brief:
as §1

The subject of assay [5] is Puccinia recondita. In words: In vivo antifungal activity against Puccinia recondita infected wheat seedlings assessed as reduction in wheat leaf rust disease symptoms development at 10 ug/ml treated 1 day before spore inoculation measured 7 days after inoculation. Further details: scale not given: the % may be the effect or the level left. The method, boiled down: as §1

The test system of assay [6] is Puccinia recondita. In words: In vivo antifungal activity against Puccinia recondita infected wheat seedlings assessed as reduction in wheat leaf rust disease symptoms development at 2 ug/ml treated 1 day before spore inoculation measured 7 days after inoculation. Also on record: scale not given: the % may be the effect or the level left. The method, boiled down:
as §1

The subject of assay [7] is Rhizoctonia solani. In words: In vivo antifungal activity against Rhizoctonia solani infected rice seedlings assessed as control of rice sheath blight disease development at 5 ug/ml treated 1 day before spore inoculation measured 3-7 days after inoculation. The method in brief: as §1
The subject of assay [8] is Rhizoctonia solani. In words: In vivo antifungal activity against Rhizoctonia solani infected rice seedlings assessed as control of rice sheath blight disease development at 50 ug/ml treated 1 day before spore inoculation measured 3-7 days after inoculation. The method in brief: as §1

As for `N#Cc1sc2c(=O)c3ccccc3c(=O)c=2sc1C#N` [DITHIANON], the Activity in the assay with Colletotrichum coccodes [1] is reported as 20%; with Colletotrichum coccodes [2], 100%.

On to `N#Cc1c[nH]cc1-c1cccc2c1OC(F)(F)O2` [FLUDIOXONIL], for which the Activity is listed as 83% with Botrytis cinerea [3] and 100% with Botrytis cinerea [4].

Consider `C[Si](Cn1cncn1)(c1ccc(F)cc1)c1ccc(F)cc1` [FLUSILAZOLE], for which the Activity is 100% in the assay on Puccinia recondita [5] and 78% with Puccinia recondita [6].

`OCC1=C[C@H](N[C@H]2C[C@H](CO)[C@@H](O[C@@H]3O[C@H](CO)[C@@H](O)[C@H](O)[C@H]3O)[C@H](O)[C@H]2O)[C@H](O)[C@@H](O)[C@@H]1O` [VALIDAMYCIN]: the Activity is on record as 70% in the assay with Rhizoctonia solani [7] and 100% with Rhizoctonia solani [8].
